In the array DNA melting data of Ke et al. (doi:10.1101/2024.01.08.574731):

Assays:
[1] = melting temperature; fluorescence melt of hairpins on a sequencing array, two-state fit, raised by 9.35 °C to match UV melts; conditions: sodium 0.088 M
Method in brief: (§1)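 On a sequenced MiSeq flow cell, library hairpins with annealed Cy3 and quencher oligos were imaged for Cy3 fluorescence in 2.5 °C steps up to 60 °C, in 50 mM Na-HEPES pH 8.0, 25 mM NaCl. Normalisation used pre-quench Cy3 and control constructs. Bootstrapped two-state fits gave melting temperature and folding enthalpy, combined by inverse variance across four replicates and with fitted temperatures raised by 9.35 °C to match UV melts.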

[2] = folding enthalpy; higher = less favourable; fluorescence melt of hairpins on a sequencing array, two-state fit; conditions: sodium 0.088 M
Method in brief: as §1

Sequence | Tm [1] | folding enthalpy [2]
GGCTAGGAAACTAGCC ((((((....)))))) | 60.4 °C | -34.8 kcal/mol
GGCTAGGGAAACCTAGCC (((((((....))))))) | 67.5 °C | -42.6 kcal/mol
GGCTAGGGAAACCTGGTC (.(.(((....))).).) | 35.5 °C | -30.6 kcal/mol
GGCTAGGGAAACTTGGCC (((.(.(....).).))) | 40.6 °C | -25.9 kcal/mol
GGCTAGTCGAAAGACGCC (((..(((....)))))) | 52.3 °C | -19.9 kcal/mol
GGCTATCGAAAGATGCC (((.(((....)))))) | 52.8 °C | -25.3 kcal/mol
GGCTATGGAAACATGGCC (((.(((....))).))) | 53.2 °C | -53.7 kcal/mol
GGCTCAGGAAACCAAGCC ((((..(....)..)))) | 35.3 °C | -31.6 kcal/mol
GGCTCAGGAAACTGGGTC (.(.(((....))).).) | 38 °C | -25.9 kcal/mol
GGCTCCCCGAAAGGGGCC (((..(((....)))))) | 50.9 °C | -12 kcal/mol
GGCTCCCGAAAGGGCGCC (((.(((....))).))) | 62.6 °C | -33.6 kcal/mol
GGCTCCGAAAGGATAGCC ((((((....)))..))) | 52.4 °C | -39.5 kcal/mol
GGCTCCGAAAGGATCGCC ((((((....)))..))) | 47.2 °C | -21.7 kcal/mol
GGCTCCGAAAGGATGGCC ((((((....)))..))) | 52.3 °C | -30.9 kcal/mol
GGCTCCGGAAACAGAGCC (((((.(....).))))) | 50.5 °C | -34 kcal/mol
GGCTCCGGAAACGGAACC ((.((((....)))).)) | 51.1 °C | -28.9 kcal/mol
GGCTCGGCGAAAGCCGCC (((..(((....)))))) | 43 °C | -8.18 kcal/mol
GGCTCGGGAAACCAAGCC ((((.((....)).)))) | 48.8 °C | -35.3 kcal/mol
GGCTCGTCGAAAGACGCC (((..(((....)))))) | 42 °C | -9.65 kcal/mol
GGCTCTGGAAACGGAGCC (((((.(....).))))) | 60 °C | -47.1 kcal/mol
GGCTGATCGAAAGATGCC (((..(((....)))))) | 43.9 °C | -22.6 kcal/mol
GGCTGCGAAAGCAATGCC ((((((....)))..))) | 55 °C | -22 kcal/mol
GGCTGCGAAAGCACCGCC ((((((....)))..))) | 54.1 °C | -20.7 kcal/mol

Sequence | Tm [1] | folding enthalpy [2]
GGCTGCGAAAGCAGCGCC ((((((....)))..))) | 68.8 °C | -5.65 kcal/mol
GGCTGCGAAAGCATGGCC ((((((....)))..))) | 54.6 °C | -31.8 kcal/mol
GGCTGCGGAAACACAGCC (((((.(....).))))) | 56 °C | -42 kcal/mol
GGCTGGGCGAAAGCCGCC (((..(((....)))))) | 58.4 °C | -19.6 kcal/mol
GGCTGGGGAAACCCGGTC (.(.(((....))).).) | 46.1 °C | -28.5 kcal/mol
GGCTGTCCGAAAGGAGCC (((..(((....)))))) | 47.4 °C | -25.1 kcal/mol
GGCTGTCGAAAGACCGCC (((.(((....))).))) | 56.6 °C | -36.6 kcal/mol
GGCTGTCGAAAGACTGCC (((.(((....))).))) | 63 °C | -41.2 kcal/mol
GGCTGTGCGAAAGCAGCC (((..(((....)))))) | 57.5 °C | -27.1 kcal/mol
GGCTGTGGAAACACGGTC (.(.(((....))).).) | 44.4 °C | -28.1 kcal/mol
GGCTTAGGAAACTAAGCC (((((((....))))))) | 62.9 °C | -48.5 kcal/mol
GGCTTCCGAAAGGATGCC (((.(((....))).))) | 62 °C | -48.9 kcal/mol
GGCTTCGAAAGAACCGCC ((((((....)))..))) | 47.4 °C | -21.1 kcal/mol
GGCTTCGAAAGAACGGCC ((((((....)))..))) | 43 °C | -27.9 kcal/mol
GGCTTCGAAAGAAGCGCC ((((((....)))..))) | 57 °C | -9.54 kcal/mol
GGCTTCGAAAGAAGGGCC ((((((....)))..))) | 40.4 °C | -19.6 kcal/mol
GGCTTCGGAAACGAGGTC (.(.(((....))).).) | 39.3 °C | -26.3 kcal/mol
GGCTTGGAAACAAGCC ((((((....)))))) | 66.6 °C | -31.2 kcal/mol
GGCTTGGCGAAAGCCGCC (((..(((....)))))) | 68.8 °C | -16.6 kcal/mol
GGCTTGGGAAACCAGGCC (((.(((....))).))) | 56.1 °C | -49 kcal/mol
GGCTTTGGAAACAAAGTC (.(((((....))))).) | 48.9 °C | -39.8 kcal/mol
GGCTTTGGAAACAAGGCC (((.(((....))).))) | 51.6 °C | -40.5 kcal/mol
GGCTTTGGAAACGAAGTC (.(((.(....).))).) | 34.7 °C | -14.7 kcal/mol
